Screens (PubChem)
EWS-Fli block: inhibitors of EWS/Fli oncoprotein transcriptional activity; A673 NR0B1-luciferase reporter, viability-normalised; inhibition, % at 12.6 µM; 350,000 tested, 0.67% active; AID 651661;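 active means mean inhibition of at least 50% after viability correction, with every replicate also passing that limit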;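 further: firefly luciferase signal divided by Alamar Blue viability fluorescence both relative to DMSO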
LGR2 inh: Drosophila LGR2 receptor signaling inhibition | AID 720647 | HEK293 LGR2, CRE-luciferase, bursicon-stimulated, 4 h | 380,000 tested, 0.35% active | inhibition, % at 9.99 µM;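 active means drop in luminescence signal, shown as inhibition above about 50% in the replicate tests, limit read from the data, passing the limit was not always enough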;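 further: agonist challenge used bursicon conditioned medium at about half maximal strength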
FN deposit inh: fibronectin deposition inhibition; AH1F fibroblasts, Alexa488-fibronectin deposition fluorescence, overnight; 350,000 tested, 0.086% active; inhibition, % at 12.6 µM;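 active means mean inhibition across replicates of 30% or more, regardless of how many single replicates reach that level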
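Assay system: AH1F fibroblast monolayer, labelled fibronectin deposition. Amount: 10000 cells per well. Also added: labelled fibronectin 24 nM. Compound: single-point pinned compound. Incubation: cell attachment 1 h, compound and FN exposure overnight. Detection: fluorescence after three HBSS washes, excitation 485 nm, emission 525 nm. Read-out: inhibition of fibronectin deposition signal.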
XiGFP reactiv: X-chromosome reactivation activator; XiGFP mouse fibroblasts, % GFP-positive cells imaging, 3 d; cells co-treated with 5-aza-dC sensitizer; scaled so ellipticine positive control = 100%; activation, % at 7.58 µM; 360,000 tested, 0.055% active;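 active means mean normalized replicate activation at least 10% and every replicate at or above 10%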
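System: SV40-immortalized XiGFP fibroblast cells, line 68-5-11 / Incubation: 3-day compound exposure, then 15 min fixation at room temperature / Compound: single concentration per compound, delivered by pin transfer / Buffer or medium: DMEM plus 5-aza-dC sensitizer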
TROY signal inh: inhibitors of TROY-dependent NF-kB signaling; Q293 LMP1-TROYcd NF-kB luciferase reporter, 4 h; inhibition, % at 10 µM; 360,000 tested, 0.98% active;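 active means compounds whose plate-normalised and pattern-corrected inhibition of the luciferase reporter signal at the single screening dose is 50% or more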
TWEAK Fn14 block: blocks TWEAK-Fn14 interaction in a reporter cell assay; TWEAK-stimulated Fn14 reporter cells, luciferase luminescence, 8 h; inhibition, % at 10 µM; 360,000 tested, 2% active; AID 1159606; in the data active means inhibition above about 50%
Large screens that a line does not name were inactive. An excerpt weighted towards active compounds, which were near 2.3% of everything screened.

COCCOC(=O)c1cc(C(=O)c2cc(F)ccc2O)coc1=N	none (no result: EWS-Fli block, LGR2 inh, XiGFP reactiv)
COc1ccc(-c2nc3ccccc3[nH]2)cc1	TWEAK Fn14 block 66 (no result: FN deposit inh, XiGFP reactiv)
C[C@@H]1CCCCO[C@H](CN(C)Cc2ccc(Cl)c(Cl)c2)[C@@H](C)CN([C@@H](C)CO)C(=O)c2cc(NC(=O)Cc3ccccc3)ccc2O1	none (no result: TROY signal inh, TWEAK Fn14 block)
O=C(Nc1ccc(Cc2nc3ccccc3s2)cc1)c1ccncc1	TWEAK Fn14 block 59
CCCc1cc(N2CCOCC2)n2ncc(-c3ccccc3)c2n1	TROY signal inh 52, TWEAK Fn14 block 58
C[C@@H]1CN([C@@H](C)CO)C(=O)c2cc(NC(=O)C3CCCCC3)ccc2O[C@@H](C)CCCCO[C@H]1CN(C)C(=O)c1ccncc1	none (no result: FN deposit inh, TROY signal inh, TWEAK Fn14 block)
COc1ccc(CNC(=O)CSc2nnc3c(n2)[nH]c2ccc(OC)cc23)cc1	none
O=C(COc1ccc(Br)cc1Br)NN1C(=O)c2ccccc2C1=O	none
COc1ccc2oc(=Nc3ccccc3)c(-c3nc4ccccc4[nH]3)cc2c1	TWEAK Fn14 block 56 (no result: EWS-Fli block)
Cc1ccc(S(=O)(=O)N2[C@@H](c3ccc(C(C)(C)C)cc3)C(C(=O)O)=CC[C@H]2c2cccc(Cl)c2)cc1	TROY signal inh 81, TWEAK Fn14 block 50
CC(C)(C)SCCNC(=O)c1ccccc1	none (no result: EWS-Fli block, LGR2 inh, FN deposit inh, XiGFP reactiv)
COc1ccc(OCc2cc(C(=O)NC3CCOC(C)(C)C3)no2)c2ccccc12 (stereo unspecified)	TWEAK Fn14 block 61 (no result: EWS-Fli block)
CCCc1cc(C(=O)Nc2ccc(C(=O)c3ccc(F)cc3)cc2)n(C)n1	TROY signal inh 59, TWEAK Fn14 block 50 (no result: EWS-Fli block, LGR2 inh, FN deposit inh, XiGFP reactiv)
CCC(=O)Nc1ccc2c(c1)OC[C@@H](C)N(Cc1ccccc1C(=O)O)C[C@@H](C)[C@H](OC)CN(C)C2=O	none (no result: TROY signal inh, TWEAK Fn14 block)
COc1ccc(CC(=O)NC(C)c2nnc(SCc3nc4ccccc4c(=O)[nH]3)n2C)cc1 (stereo unspecified)	TWEAK Fn14 block 75 (no result: EWS-Fli block, LGR2 inh, FN deposit inh, XiGFP reactiv, TROY signal inh)
CC(C)(C)c1ccc(-c2cc(-c3ccccc3O)[nH]n2)cc1	TROY signal inh 83, TWEAK Fn14 block 85
Cc1nc(NC(=S)NC(=O)COc2ccccc2Cl)ccc1Br	none
Cn1cc(Cl)c(C(=O)Nc2nc3ccccc3s2)n1	TWEAK Fn14 block 57 (no result: EWS-Fli block, LGR2 inh, XiGFP reactiv)
O=C(O)c1cccc(-n2c(O)c(C=C3N=c4ccccc4=N3)sc2=S)c1	none
COc1ccc(CNC(=O)c2cccc3c(-c4ccc(F)c(F)c4)coc23)cc1OC	TWEAK Fn14 block 64 (no result: EWS-Fli block, LGR2 inh, FN deposit inh, XiGFP reactiv)
COc1ccc(OCC(=O)NNc2nc3ccccc3s2)cc1	TROY signal inh 79 (no result: LGR2 inh)
O=c1c2c(nc3cc(-c4cccc(F)c4)[nH]n13)CCC2	none
CC(=O)c1c(C)n(-c2ccc(C)cc2C)c2ccc(O)cc12	TWEAK Fn14 block 58
COc1ccc(-c2cc(CCCC(=O)NCCc3ccccc3)no2)cc1	none
CC(=NNC(=S)N1CCN(c2ccccn2)CC1)c1nccs1	TWEAK Fn14 block 104 (no result: EWS-Fli block, LGR2 inh, FN deposit inh, XiGFP reactiv)
C[C@@H]1CN([C@H](C)CO)C(=O)Cc2cc(N(C)C)ccc2O[C@H]1CN(C)Cc1ccc(Oc2ccccc2)cc1	none (no result: FN deposit inh, TROY signal inh, TWEAK Fn14 block)
CC(C)n1c(SCC(=O)Nc2nc3ccccc3s2)nc2c1c(=O)n(C)c(=O)n2C	none (no result: EWS-Fli block, FN deposit inh, XiGFP reactiv)
C[C@H](CO)N1C[C@H](C)[C@@H](CN(C)C)Oc2ccc(NC(=O)c3ccncc3)cc2C1=O	none (no result: FN deposit inh, TROY signal inh, TWEAK Fn14 block)
C[C@@H]1CN([C@H](C)CO)C(=O)c2cc(NS(=O)(=O)c3ccc(F)cc3)ccc2O[C@@H](C)CCCCO[C@H]1CN(C)Cc1ccc(C(F)(F)F)cc1	EWS-Fli block 65 (no result: TROY signal inh, TWEAK Fn14 block)
CN1c2ccc(-c3cccc(F)c3)cc2[C@H]2[C@H](CCN2C(=O)C2CC2)[C@@H]1CO	none (no result: TROY signal inh, TWEAK Fn14 block)
C[C@@H]1CN([C@@H](C)CO)C(=O)Cc2cc(NC(=O)Nc3ccc(F)cc3)ccc2O[C@H]1CN(C)Cc1ccc(C(F)(F)F)cc1	EWS-Fli block 54 (no result: TROY signal inh, TWEAK Fn14 block)
COc1ccc(CCCc2nc3ccccc3[nH]2)cc1	XiGFP reactiv 30
Cc1ccc(NC(=O)CCCCCNS(=O)(=O)c2ccc(C)cc2)cc1	none (no result: EWS-Fli block)
CCOc1ccc2nc(C)cc(Nc3cccc([N+](=O)[O-])c3)c2c1	EWS-Fli block 72 (no result: LGR2 inh)
Cc1cc(Br)ccc1NC(=O)CNC(=O)Cn1ncc(Cl)c(Cl)c1=O	LGR2 inh 74, TWEAK Fn14 block 60
COc1cccc(N(C(=O)c2snc(C(N)=O)c2N)C(C(=O)NCC2CCCO2)c2cccs2)c1 (stereo unspecified)	none
O=C(Nc1cccc(Cl)c1)c1cc(N=Nc2ccc([N+](=O)[O-])cc2Cl)ccc1O	TWEAK Fn14 block 83
CO[C@@H]1CN(C)C(=O)c2cc(NC(=O)C3CC3)ccc2OC[C@@H](C)N(Cc2ccncc2)C[C@@H]1C	none (no result: TROY signal inh, TWEAK Fn14 block)
CO[C@@H]1CN(C)C(=O)c2ccc(NC(=O)Nc3c(C)noc3C)cc2OC[C@@H](C)N(CC2CC2)C[C@@H]1C	none (no result: TROY signal inh, TWEAK Fn14 block)
O=C(O)CSCc1nc2scc(-c3ccccc3)c2c(=O)[nH]1	none
Nc1ccc(C(=O)Nc2nc3ccccc3s2)cc1	TWEAK Fn14 block 62
CC(C)n1ncc2c(C(=O)Nc3cccc(C#N)c3)cc(C3CC3)nc21	LGR2 inh 95, TROY signal inh 59, TWEAK Fn14 block 54
CCNC(=O)[C@@H]1[C@@H](CO)[C@@H]2Cn3c(ccc(-c4ccccc4)c3=O)[C@@H]2N1Cc1ccccc1	none (no result: FN deposit inh, TROY signal inh, TWEAK Fn14 block)
Cc1ccc(C(=O)NCCc2cccs2)cc1	EWS-Fli block 64, LGR2 inh 75, TROY signal inh 69, TWEAK Fn14 block 85
CCN1CCN(c2ccc(S(=O)(=O)N3CCCCC3)cc2NC(=O)/C=C/c2ccc([N+](=O)[O-])cc2)CC1	EWS-Fli block 57
COc1ccc(Cc2nnc(SCC(=O)NCCc3ccccc3)o2)cc1	none (no result: EWS-Fli block, LGR2 inh, XiGFP reactiv)
